To fix the notation:
B1: tRNA (parent)
chain: GUUCCGUUGGCGUAAUGGUAACGCGUCUCCCUCCUAAGGAGAAGACUGCGGGUUCGAGUCCCGUACGGAACG

Variants at the floor of the assay were thinned out. Some results are limits rather than exact numbers.

In the data set the parent is B1. The data set is described as follows: yeast fitness relative to wild type (ratio to wild type); higher = fitter; tRNA-Arg(CCU), competitive growth, 37 C, YPD. In short, it runs like this: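 Genotype frequency changes were the basis for Darwinian fitness relative to wild type. The frequencies came from 100-nucleotide paired-end sequencing of gene amplicons from the start population and each end population of pooled yeast strains with tRNA-Arg(CCU) gene variants at the native locus. Competition ran in YPD at 37°C for 24 hours in six replicates, genotypes needed ≥ 100 starting reads, and estimates < 0.5 were set to 0.5.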
For the variant G44C A65U, the yeast fitness is 0.873.

As to G44C U54C C60A, the yeast fitness was not above 0.5.

On to A42U C49U, for which the yeast fitness was 0.975.

Consider A42U A43C, for which the yeast fitness was 0.994.

For C46U G50A C66G, the yeast fitness was not above 0.5.

On to A43G U53C C55U, for which the yeast fitness came out at 0.561.

Take C46U C60U A65C: the yeast fitness is 0.589.

Turning to A42G G68C, the yeast fitness came out at 0.798.

On to A43U G56C, for which the yeast fitness came to 0.702.

With A42G U64C, the yeast fitness worked out at 0.904.

In the case of A42G U64A, the yeast fitness came to 0.724.

In the case of A43G G56A C66U G68U, the yeast fitness is 0.557.

Take A42U C62A U64G C66G: the yeast fitness was not above 0.5.

As to C46U U53A, the yeast fitness is 0.704.

Turning to U47A A65G, the yeast fitness amounted to 0.937.

As for G44C C49U U64G G67A, the yeast fitness was determined as 0.512.

For the variant A42U A43G G67A, the yeast fitness was 0.574.

For the variant C46U C55G, the yeast fitness was determined as 0.65.

In the case of C46U C55U, the yeast fitness came out at 0.823.

Regarding A43C C49A A65C, the yeast fitness was not above 0.5.

Regarding G44C A45G, the yeast fitness was found to be 0.958.

As to G41C G56C, the yeast fitness is 0.557.

In the case of A43U C62A A65U C66U, the yeast fitness was not above 0.5.

With A43C G56A C61A, the yeast fitness worked out at 0.525.

On to A42U G44C U54A C66U G67A, for which the yeast fitness was not above 0.5.

With A43G G68A, the yeast fitness stood at 0.873.

On to U47A A69C, for which the yeast fitness turned out to be 0.82.

Turning to A45U C61A G67A, the yeast fitness is not above 0.5.

Take A42G G63A: the yeast fitness was determined as 0.684.

With A43C C49U, the yeast fitness worked out at 0.964.

Take A42G G50A: the yeast fitness amounted to 0.842.

In the case of G44A A57U C66U, the yeast fitness stood at 0.547.

Turning to A45C C60G, the yeast fitness is 0.603.

A45U A69U: the yeast fitness was 1.05.

Turning to A45U A69C, the yeast fitness stood at 1.04.

In the case of U47G C49A A69U, the yeast fitness amounted to 0.573.

On to C46U A65U A69U, for which the yeast fitness was found to be 0.737.

For G44A A57G, the yeast fitness worked out at 0.688.

Regarding A43C U64C A70C, the yeast fitness amounted to 0.989.

In the case of A42C A45C G48A A70G, the yeast fitness came out at 0.632.

For the variant A43C G44C C55G C62U C66U, the yeast fitness is not above 0.5.

A42G A65C A69C A70G: the yeast fitness amounted to 0.577.

A42C G56A: the yeast fitness was determined as 1.01.

Regarding A45U U64A, the yeast fitness was 0.708.

As to A42C U53A G68C, the yeast fitness was not above 0.5.

A45C G56A: the yeast fitness was 0.977.

In the case of A45C G56C, the yeast fitness stood at 0.64.

For the variant A42G C49G C61G, the yeast fitness was not above 0.5.

A42G C62A C66U: the yeast fitness was found to be 0.614.

Regarding U47A C49U, the yeast fitness turned out to be 0.913.

With U47A C49G, the yeast fitness was 0.767.

With U47A A57G, the yeast fitness is 0.923.

In the case of U47C G58U A65U, the yeast fitness turned out to be 0.511.

For G48A C55U, the yeast fitness was 0.661.

Consider A42C C62A, for which the yeast fitness was found to be 0.719.

Regarding A42C C62U, the yeast fitness amounted to 0.829.

For A45G G50A, the yeast fitness is 0.857.

Turning to C46U G48C C62U, the yeast fitness came out at 1.03.

As to A42G U47C C62A C66U, the yeast fitness is not above 0.5.

As for C46A U54C, the yeast fitness was determined as 0.888.

G44C C49G U59A: the yeast fitness is not above 0.5.

Consider U47A C49U A65C, for which the yeast fitness amounted to 0.702.

Take C46A U47G G50A: the yeast fitness was 0.544.

On to A45G C66A, for which the yeast fitness stood at 0.581.

On to G44A C49G A65U, for which the yeast fitness amounted to 0.547.

For the variant A43G U47C A65U, the yeast fitness came out at 0.668.

On to A43C G44A U59A, for which the yeast fitness is 0.593.

U47A G50A: the yeast fitness was found to be 0.831.

G44A G56C: the yeast fitness was 0.585.

On to A42U G44A, for which the yeast fitness stood at 1.01.

As for C46G G58A, the yeast fitness was 0.989.

A45U A57U: the yeast fitness was 0.744.

Consider A45C G50C, for which the yeast fitness is 0.604.

In the case of A43C G63U, the yeast fitness came out at 0.638.

For G41C U54A, the yeast fitness was 0.667.

C46U C49A C55U: the yeast fitness is 0.678.

In the case of A43C G67C, the yeast fitness was determined as 0.867.

On to A43C G67A, for which the yeast fitness amounted to 0.685.

As for G48A C49U G63C, the yeast fitness came to 0.633.

Regarding U47C C60G A69C, the yeast fitness was not above 0.5.

With A43C A45G G58C, the yeast fitness came out at 0.685.

On to G44A U47C, for which the yeast fitness is 0.979.

For the variant A42U C55G, the yeast fitness amounted to 0.616.

As to C46U C60G C62G, the yeast fitness was not above 0.5.

As to U47G U54A G58A, the yeast fitness was not above 0.5.

As to G48A A69U, the yeast fitness turned out to be 0.961.

Take A45U C46A G51U: the yeast fitness was not above 0.5.

With U47C G52A, the yeast fitness stood at 0.724.

Turning to U47A C62G, the yeast fitness is 0.856.

Take A42G A57U G67C: the yeast fitness is not above 0.5.

On to A43C A69C, for which the yeast fitness was 1.04.

Regarding A43C A69U, the yeast fitness worked out at 1.12.

For the variant A42C A45C G48A A65G, the yeast fitness turned out to be 0.671.

Take A43C C46A G48C G63A: the yeast fitness was found to be 0.62.

For A45C C62U, the yeast fitness is 0.842.

C46A C60U: the yeast fitness amounted to 0.83.

In the case of A45G G58A A65U, the yeast fitness stood at 0.741.

Consider A43G C60U C62U C66U A70C, for which the yeast fitness is not above 0.5.

On to G48A A57C, for which the yeast fitness was found to be 0.643.

Turning to A45G U59C, the yeast fitness is 1.03.

As to A43G C60G, the yeast fitness turned out to be 0.734.

Regarding A43G A45G A70G, the yeast fitness was 0.532.

With A43C C46U, the yeast fitness is 1.03.

Take A42G C61G C66U: the yeast fitness was not above 0.5.

Turning to A43U C66A, the yeast fitness came out at 0.619.

With A43U G56A C66G, the yeast fitness is 0.553.

In the case of C46G U54C A69C, the yeast fitness was 0.601.

Turning to A45U A70C, the yeast fitness turned out to be 0.987.

Consider A42G U47G G50C, for which the yeast fitness is 0.608.

In the case of G44A G68A, the yeast fitness was found to be 0.802.

As for A45C C55U A69C, the yeast fitness was not above 0.5.

For the variant A42G G48A, the yeast fitness turned out to be 0.863.

As to G44C C60A, the yeast fitness is 0.572.

As to A42C C61G A65U, the yeast fitness worked out at 0.539.

For the variant A43C C49G A57G, the yeast fitness was 0.591.

Take U47C U53C: the yeast fitness came to 0.795.

Regarding A42U A65C, the yeast fitness amounted to 0.81.

In the case of A42U C60U A70G, the yeast fitness stood at 0.703.

As to C46U G52C A57U, the yeast fitness was not above 0.5.

Consider U47C A57C, for which the yeast fitness is 0.524.

For the variant A43C C62A A69C, the yeast fitness was 0.633.

As for C46G A57G, the yeast fitness worked out at 0.987.

Consider C46G C62A, for which the yeast fitness stood at 0.873.

In the case of A42U C46U, the yeast fitness was 0.97.

Take A45G U47G: the yeast fitness worked out at 0.756.

A45G C55A G58C: the yeast fitness was 0.537.

As to C46G G48A, the yeast fitness stood at 0.998.

Turning to A43U C61A, the yeast fitness amounted to 0.764.

Regarding U47A G48A, the yeast fitness turned out to be 0.867.

Consider A45U U47A, for which the yeast fitness was 0.786.

Consider A45U U47C, for which the yeast fitness is 0.995.

For G44A G50C A70G, the yeast fitness stood at 0.537.

Turning to A43C A70G, the yeast fitness was determined as 1.05.

For U47A U53C, the yeast fitness came out at 0.7.

Consider A45U C62G G63C, for which the yeast fitness was not above 0.5.

Consider A43U G50A G52U A69C, for which the yeast fitness was not above 0.5.

With U47C G50A G68C, the yeast fitness was found to be 0.539.

Consider G44C G48A G58A, for which the yeast fitness was found to be 0.881.

Regarding C46A A70U, the yeast fitness amounted to 1.04.

Turning to A43U U59C, the yeast fitness was found to be 1.02.

For the variant A42U A45U A69U, the yeast fitness was 0.707.

Take A45U G48A C66G: the yeast fitness is not above 0.5.

Consider A45U C55A, for which the yeast fitness was found to be 0.566.

On to A45U C55G, for which the yeast fitness amounted to 0.528.

Regarding G44C C49G U64A, the yeast fitness was not above 0.5.

For the variant U47C C66A, the yeast fitness was determined as 0.775.

For U47C C49U G68C, the yeast fitness came to 0.582.

Turning to A43G G50C, the yeast fitness amounted to 0.728.

As for A43U G56C C61A, the yeast fitness was not above 0.5.

On to A45U A57G U59C, for which the yeast fitness was 0.597.

With A45C C55U, the yeast fitness was found to be 0.692.

As for A45G C62A, the yeast fitness was determined as 0.8.

For A45G C62G, the yeast fitness amounted to 0.832.

A43U A65G: the yeast fitness stood at 1.01.

For the variant A42U A43U C62A A65U A69G, the yeast fitness was determined as 0.567.

Turning to A43U U47C C55G, the yeast fitness is not above 0.5.

With A43U U47C C55A, the yeast fitness is not above 0.5.

Take A43C C62G: the yeast fitness turned out to be 0.76.

In the case of A43C C66U, the yeast fitness was found to be 0.948.

A42U G52A G67U: the yeast fitness turned out to be 0.783.

Consider A42C U59A A69U, for which the yeast fitness came out at 0.528.

As to A43U G56A A57G, the yeast fitness came out at 0.691.

Regarding A43U C46A A65C, the yeast fitness was 0.688.

In the case of A43C U53A, the yeast fitness is 0.662.

For C46G U54C C62A, the yeast fitness is not above 0.5.

For the variant C46A C61U, the yeast fitness was found to be 0.901.

In the case of A45U A65C, the yeast fitness is 0.801.

The values above are taken from the RNAGym collection of RNA variant scans (doi:10.1126/science.aae0568).
